In brackets after ≈: the same amount, converted by molar mass.
Test system: Gallus gallus
Assay: Compound tested in vivo for anti-coccidial activity which cleared number of chicks from parasite at 25 p.p.m. in the diet
Type: functional
Details: not given
Procedure, shortened: (§1)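 Week-old chicks were given a simultaneous infection of Eimeria tenella (Weybridge strain) and E. acervulina (Ongar strain). Compound was mixed into the diet at the stated ppm level. Activity against E. acervulina was judged from oocyst production at day 5. Treated-group weight gain was compared with controls.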

Question: With `CC(C)=CCNc1ncnc2c1cnn2C1O[C@H](CO)[C@@H](O)[C@H]1O` (stereo not given in full) as the compound, how does the No. of chicks read?
Answer: Its No. of chicks is 0.

Test system: Gallus gallus
Assay: Compound tested in vivo for anti-coccidial activity which cleared number of chicks from parasite at 400 ppm in the diet
Type: functional
Details: not given
Procedure, shortened: as §1

Question: Which No. of chicks does the source give for `O=c1[nH]cnc2c1cnn2[C@@H]1O[C@H](CO)[C@@H](O)[C@H]1O` here?
Answer: Its No. of chicks is 0.

Question: `OC[C@H]1OC(n2ncc3c(N4CCOCC4)ncnc32)[C@H](O)[C@@H]1O` (stereo not given in full) was tested. Which No. of chicks did it give?
Answer: Its No. of chicks is 0.

Question: `CCNc1ncnc2c1cnn2C1O[C@H](CO)[C@@H](O)[C@H]1O` (stereo not given in full) was tested. Which No. of chicks did it give?
Answer: Its No. of chicks is 1.

Test system: L cells
Assay: Concentration that inhibited the growth of Mouse L cells.
Type: functional
Details: L929, read-out: ED50 (the source's name)
Procedure, shortened: (§2)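 Cloned Detroit 98 cells (human sternal marrow, ATCC CCL 18.1 derivative) or cloned mouse L cells (C3H/AN connective tissue) were grown as monolayers in modified Eagle's medium at 36 °C in a humidified CO2 incubator. Cells were exposed for 70-76 h, and control cultures reached at least two doublings. Total counts were made by electronic counter on replicate cultures. ED50 is the molar concentration giving 50% of control growth, read from a plot.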

Question: `OC[C@H]1OC(n2ncc3c(NCc4ccco4)ncnc32)[C@H](O)[C@@H]1O` (stereo not given in full) was tested. Which EC50 did it give?
Answer: The EC50 was 3 µM.

Question: With `NNc1ncnc2c1cnn2C1O[C@H](CO)[C@@H](O)[C@H]1O` (stereo not given in full) as the compound, how does the EC50 read?
Answer: Its EC50 is 100 µM.

Question: With `CCCCCCN(CCCCCC)c1ncnc2c1cnn2C1O[C@H](CO)[C@@H](O)[C@H]1O` (stereo not given in full) as the compound, how does the EC50 read?
Answer: Its EC50 is 50 µM.

Question: How did the EC50 turn out when `CC(C)=CCNc1ncnc2c1cnn2C1O[C@H](CO)[C@@H](O)[C@H]1O` (stereo not given in full) was run?
Answer: Its EC50 is > 100 µM.

Question: With `Nc1ncnc2c1ncn2[C@@H]1O[C@H](CO)[C@@H](O)[C@H]1O` [ADENOSINE] as the compound, how does the EC50 read?
Answer: The EC50 was 0.3 µM.

Test system: L cells
Assay: Concentration that inhibited the growth of Mouse L cells
Type: functional
Details: L929, read-out: ED50 (the source's name)
Procedure, shortened: as §2

Question: How did the EC50 turn out when `O=C(Nc1ncnc2c1cnn2C1O[C@H](CO)[C@@H](O)[C@H]1O)c1ccccc1` (stereo not given in full) was run?
Answer: Its EC50 is > 100 µM.

Test system: Gallus gallus
Assay: Compound tested in vivo for anti-coccidial activity which cleared number of chicks from parasite at 400 ppm in the diet; One chick out of five died and contained lesions due to parasite
Type: functional
Details: not given

Question: How did the No. of chicks turn out when `NNc1ncnc2c1cnn2C1O[C@H](CO)[C@@H](O)[C@H]1O` (stereo not given in full) was run?
Answer: The No. of chicks was 0.

Test system: Eimeria tenella
Assay: Anti-coccidial activity which cleared number of chicks from parasite
Type: functional
Details: not given
Procedure, shortened: as §1

Question: For `CNc1ncnc2c1cnn2C1O[C@H](CO)[C@@H](O)[C@H]1O` (stereo not given in full), which No. of chicks is on record?
Answer: The No. of chicks was 0.

Question: Which No. of chicks does the source give for `O=C(Nc1ncnc2c1cnn2C1O[C@H](CO)[C@@H](O)[C@H]1O)c1ccccc1` (stereo not given in full) here?
Answer: The No. of chicks was 0.

Question: How did the No. of chicks turn out when `OC[C@H]1OC(n2ncc3c(NCc4ccccc4)ncnc32)[C@H](O)[C@@H]1O` (stereo not given in full) was run?
Answer: Its No. of chicks is 0.

Question: With `CCCCCCN(CCCCCC)c1ncnc2c1cnn2C1O[C@H](CO)[C@@H](O)[C@H]1O` (stereo not given in full) as the compound, how does the No. of chicks read?
Answer: The No. of chicks was 1.

Question: How did the No. of chicks turn out when `CCCCN(CC)c1ncnc2c1cnn2C1O[C@H](CO)[C@@H](O)[C@H]1O` (stereo not given in full) was run?
Answer: The No. of chicks was 0.

Question: `CCCCCCNc1ncnc2c1cnn2C1O[C@H](CO)[C@@H](O)[C@H]1O` (stereo not given in full) was tested. Which No. of chicks did it give?
Answer: The No. of chicks was 0.

Question: How did the No. of chicks turn out when `CC(C)=CCNc1ncnc2c1cnn2C1O[C@H](CO)[C@@H](O)[C@H]1O` (stereo not given in full) was run?
Answer: The No. of chicks was 0.

Question: Which No. of chicks does the source give for `OC[C@H]1OC(n2ncc3c(NC4CCCC4)ncnc32)[C@H](O)[C@@H]1O` (stereo not given in full) here?
Answer: Its No. of chicks is 5.

Question: With `CCCCNc1ncnc2c1cnn2C1O[C@H](CO)[C@@H](O)[C@H]1O` (stereo not given in full) as the compound, how does the No. of chicks read?
Answer: The No. of chicks was 0.

Question: Which No. of chicks does the source give for `Nc1ncnc2c1ncn2[C@@H]1O[C@H](CO)[C@@H](O)[C@H]1O` [ADENOSINE] here?
Answer: Its No. of chicks is 0.

Test system: Gallus gallus
Assay: Compound tested in vivo for anti-coccidial activity which cleared number of chicks from parasite at 100 ppm in the diet; One chick out of five died and contained lesions due to parasite
Details: not given

Question: `CCCCCCCCNc1ncnc2c1cnn2C1O[C@H](CO)[C@@H](O)[C@H]1O` (stereo not given in full) was tested. Which No. of chicks did it give?
Answer: The No. of chicks was 0.

Question: For `OC[C@H]1OC(n2ncc3c(NCCc4ccccc4)ncnc32)[C@H](O)[C@@H]1O` (stereo not given in full), which No. of chicks is on record?
Answer: The No. of chicks was 0.

Species on record: Gallus gallus
Assay: In vitro minimum inhibitory concentration for Eimeria tenella in embryonic chick liver cells; Toxic
Type: functional
Details: not given
Procedure, shortened: (§3)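 E. tenella (Weybridge strain) was grown in cultured embryonic chick liver cells. The minimum inhibitory concentration against parasite growth was determined, and toxicity to the host cells was recorded alongside it.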

Question: With `O=C(Nc1ncnc2c1cnn2C1O[C@H](CO)[C@@H](O)[C@H]1O)c1ccccc1` (stereo not given in full) as the compound, how does the MIC read?
Answer: The MIC was 5 µg/mL (≈ 13.5 µM).

Question: Which MIC does the source give for `Nc1ncnc2c1ncn2[C@@H]1O[C@H](CO)[C@@H](O)[C@H]1O` [ADENOSINE] here?
Answer: Its MIC is 20 µg/mL (≈ 74.8 µM).

Test system: Detroit 98
Assay: Concentration that inhibited the growth of cultured human detroit 98 cells.
Type: functional
Details: read-out: ED50 (the source's name)
Procedure, shortened: as §2

Question: How did the EC50 turn out when `OC[C@H]1OC(n2ncc3c(NCc4ccco4)ncnc32)[C@H](O)[C@@H]1O` (stereo not given in full) was run?
Answer: Its EC50 is 0.3 µM.

Question: How did the EC50 turn out when `NNc1ncnc2c1cnn2C1O[C@H](CO)[C@@H](O)[C@H]1O` (stereo not given in full) was run?
Answer: Its EC50 is 20 µM.

Question: How did the EC50 turn out when `CCCCCCN(CCCCCC)c1ncnc2c1cnn2C1O[C@H](CO)[C@@H](O)[C@H]1O` (stereo not given in full) was run?
Answer: The EC50 was 50 µM.

Question: For `CC(C)=CCNc1ncnc2c1cnn2C1O[C@H](CO)[C@@H](O)[C@H]1O` (stereo not given in full), which EC50 is on record?
Answer: Its EC50 is 1.5 µM.

Question: `Nc1ncnc2c1ncn2[C@@H]1O[C@H](CO)[C@@H](O)[C@H]1O` [ADENOSINE] was tested. Which EC50 did it give?
Answer: Its EC50 is 0.08 µM.

Test system: Gallus gallus
Assay: Compound tested in vivo for anti-coccidial activity which cleared number of chicks from parasite at 200 p.p.m. in the diet
Details: not given

Question: `CN(C)c1ncnc2c1cnn2C1O[C@H](CO)[C@@H](O)[C@H]1O` (stereo not given in full) was tested. Which No. of chicks did it give?
Answer: The No. of chicks was 2.

Test system: Detroit 98
Assay: Concentration that inhibited the growth of cultured human detroit 98 cells
Type: functional
Details: read-out: ED50 (the source's name)
Procedure, shortened: as §2

Question: How did the EC50 turn out when `O=C(Nc1ncnc2c1cnn2C1O[C@H](CO)[C@@H](O)[C@H]1O)c1ccccc1` (stereo not given in full) was run?
Answer: Its EC50 is > 100 µM.

Species on record: Gallus gallus
Assay: In vitro minimum inhibitory concentration for Eimeria tenella in embryonic chick liver cells; Slightly toxic
Type: functional
Details: not given
Procedure, shortened: as §3

Question: For `OC[C@H]1OC(n2ncc3c(N4CCOCC4)ncnc32)[C@H](O)[C@@H]1O` (stereo not given in full), which MIC is on record?
Answer: The MIC was 20 µg/mL (≈ 59.3 µM).

Test system: Eimeria tenella
Assay: In vitro minimum inhibitory concentration for Eimeria tenella in embryonic chick liver cells
Type: functional
Details: not given
Procedure, shortened: as §3

Question: With `O=c1[nH]cnc2c1cnn2[C@@H]1O[C@H](CO)[C@@H](O)[C@H]1O` as the compound, how does the MIC read?
Answer: The MIC was 20 µg/mL (≈ 74.6 µM).

Question: `OC[C@H]1OC(n2ncc3c(NCc4ccco4)ncnc32)[C@H](O)[C@@H]1O` (stereo not given in full) was tested. Which MIC did it give?
Answer: Its MIC is 0.31 µg/mL (≈ 0.893 µM).

Question: How did the MIC turn out when `CNc1ncnc2c1cnn2C1O[C@H](CO)[C@@H](O)[C@H]1O` (stereo not given in full) was run?
Answer: The MIC was 0.31 µg/mL (≈ 1.1 µM).

Question: With `NNc1ncnc2c1cnn2C1O[C@H](CO)[C@@H](O)[C@H]1O` (stereo not given in full) as the compound, how does the MIC read?
Answer: Its MIC is 5 µg/mL (≈ 17.7 µM).

Question: `CCCCCCCCNc1ncnc2c1cnn2C1O[C@H](CO)[C@@H](O)[C@H]1O` (stereo not given in full) was tested. Which MIC did it give?
Answer: Its MIC is 5 µg/mL (≈ 13.2 µM).

Question: `OC[C@H]1OC(n2ncc3c(NCc4ccccc4)ncnc32)[C@H](O)[C@@H]1O` (stereo not given in full) was tested. Which MIC did it give?
Answer: The MIC was 0.31 µg/mL (≈ 0.867 µM).

Question: For `CCCCCCN(CCCCCC)c1ncnc2c1cnn2C1O[C@H](CO)[C@@H](O)[C@H]1O` (stereo not given in full), which MIC is on record?
Answer: The MIC was > 20 µg/mL.

Question: For `CCCCN(CC)c1ncnc2c1cnn2C1O[C@H](CO)[C@@H](O)[C@H]1O` (stereo not given in full), which MIC is on record?
Answer: The MIC was 5 µg/mL (≈ 14.2 µM).

Question: How did the MIC turn out when `CN(C)c1ncnc2c1cnn2C1O[C@H](CO)[C@@H](O)[C@H]1O` (stereo not given in full) was run?
Answer: Its MIC is 5 µg/mL (≈ 16.9 µM).

Question: `CCN(CC)c1ncnc2c1cnn2C1O[C@H](CO)[C@@H](O)[C@H]1O` (stereo not given in full) was tested. Which MIC did it give?
Answer: Its MIC is 5 µg/mL (≈ 15.5 µM).

Question: For `CCCCCCNc1ncnc2c1cnn2C1O[C@H](CO)[C@@H](O)[C@H]1O` (stereo not given in full), which MIC is on record?
Answer: Its MIC is 1.25 µg/mL (≈ 3.56 µM).

Question: For `CC(C)=CCNc1ncnc2c1cnn2C1O[C@H](CO)[C@@H](O)[C@H]1O` (stereo not given in full), which MIC is on record?
Answer: The MIC was 5 µg/mL (≈ 14.9 µM).

Question: `CCNc1ncnc2c1cnn2C1O[C@H](CO)[C@@H](O)[C@H]1O` (stereo not given in full) was tested. Which MIC did it give?
Answer: Its MIC is 5 µg/mL (≈ 16.9 µM).

Question: `OC[C@H]1OC(n2ncc3c(NC4CCCC4)ncnc32)[C@H](O)[C@@H]1O` (stereo not given in full) was tested. Which MIC did it give?
Answer: The MIC was 0.31 µg/mL (≈ 0.924 µM).

Question: For `CCCCNc1ncnc2c1cnn2C1O[C@H](CO)[C@@H](O)[C@H]1O` (stereo not given in full), which MIC is on record?
Answer: The MIC was 1.25 µg/mL (≈ 3.87 µM).

Question: For `OC[C@H]1OC(n2ncc3c(NCCc4ccccc4)ncnc32)[C@H](O)[C@@H]1O` (stereo not given in full), which MIC is on record?
Answer: The MIC was 5 µg/mL (≈ 13.5 µM).

Test system: Gallus gallus
Assay: Compound tested in vivo for anti-coccidial activity which cleared number of chicks from parasite at 400 ppm in the diet; Chicks showed decreased weight gain
Type: functional
Details: not given
Procedure, shortened: as §1

Question: `CCN(CC)c1ncnc2c1cnn2C1O[C@H](CO)[C@@H](O)[C@H]1O` (stereo not given in full) was tested. Which No. of chicks did it give?
Answer: The No. of chicks was 1.
